# “Also recorded” adds a separate entry of the source.
# What was measured:
# Trypsin = biological target: T1, Trypsin (Bos taurus, UniProt P00760); assay: Selectivity assay with trypsin; assay type: biochemical
# T1 sequence (P00760 24-246): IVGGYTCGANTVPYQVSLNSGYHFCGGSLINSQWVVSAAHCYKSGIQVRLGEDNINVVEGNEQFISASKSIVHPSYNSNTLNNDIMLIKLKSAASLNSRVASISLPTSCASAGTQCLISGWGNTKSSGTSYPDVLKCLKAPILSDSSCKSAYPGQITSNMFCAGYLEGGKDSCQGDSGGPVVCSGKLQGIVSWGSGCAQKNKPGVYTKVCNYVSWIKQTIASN
# Summary of the method: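 TPCK-treated trypsin was exposed to increasing compound at 21°C in 25 mM HEPES with 1 mM CaCl₂. Substrate hydrolysis was tracked as fluorescence increase (ex 496/em 523 nm). Rates were normalized to the no-inhibitor rate and expressed as % activity.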
# AVP-pVIc complexes [1] = biological target: T2, AVP-pVIc complexes (Human adenovirus C serotype 2, UniProt P03252); assay: Inhibition of AVP-pVIc complexes, fluorogenic substrate assay; assay type: biochemical, adenovirus serotype 2
# [2] = biological target: AVP (adenovirus proteinase) (Human adenovirus C serotype 2, UniProt P03252); assay: Inhibition of AVP; assay type: biochemical, adenovirus serotype 2
# Summary of the method: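 Purified adenovirus type 2 AVP was pre-incubated 9 min at 21°C with varied compound in 5 mM NaCl, 20 mM Tris-HCl pH 8, 0.025% DDM, 0.1 mM DTT. pVIc was then added to 20 μM for another 9 min. Rates with 5 μM (Cbz-Leu-Arg-Gly-Gly-NH)₂-Rhodamine were read every 10 s (ex 496/em 523 nm). IC50 came from a four-parameter logistic fit of initial rates.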
# [3] = system: AVP and AVP-pVIc complexes; assay: Coarse screening of structural derivatives for enzyme inhibitors; assay type: biochemical, adenovirus serotype 2; conditions: 40 μM compound, 150 mM NaCl, 0.3 μM enzyme
# Summary of the method: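 AVP (adenovirus type 2, E. coli-expressed) or AVP-pVIc complexes (75 μM each, overnight at 4°C with 20 mM β-mercaptoethanol) were pre-incubated 9 min at 21°C with compound from 10 mM DMSO stock. Buffer was 20 mM Tris-HCl pH 8, 0.025% DDM, 0.1 mM DTT. For AVP, 40 μM pVIc was then added for 9 min more. Initial rates with 5 μM (Cbz-Leu-Arg-Gly-Gly-NH)₂-Rhodamine (ex 496/em 523 nm) were normalized to the no-inhibitor rate.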
# Papain = biological target: T3, Papain (Carica papaya, UniProt P00784); assay: Selectivity assay with papain; assay type: biochemical
# T3 sequence (P00784 134-345): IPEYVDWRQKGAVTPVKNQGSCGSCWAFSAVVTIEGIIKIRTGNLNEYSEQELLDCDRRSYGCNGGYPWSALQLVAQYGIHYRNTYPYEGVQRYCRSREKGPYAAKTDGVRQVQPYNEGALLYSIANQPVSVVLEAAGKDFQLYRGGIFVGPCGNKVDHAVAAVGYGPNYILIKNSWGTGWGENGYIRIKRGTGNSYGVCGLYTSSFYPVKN
# Summary of the method: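 Papain was incubated with increasing compound for 10 min at 21°C in 25 mM sodium acetate with 1 mM DTT. Hydrolysis of the fluorogenic substrate was followed over time (ex 496/em 523 nm). Rates were normalized to the rate without inhibitor and reported as % activity.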
# AVP = AVP (Human adenovirus C serotype 2, UniProt P03252); assay: Mixed inhibition of AVP; assay type: biochemical, adenovirus serotype 2
# AVP-pVIc complexes [4] = biological target: T2, AVP-pVIc complexes; assay: Competitive inhibition of AVP-pVIc complexes; assay type: biochemical, adenovirus serotype 2
# [5] = biological target: Adenovirus proteinase (AVP) (Human adenovirus 2) (UniProt P03252); conditions: cited from earlier work
# [6] = 20 pM trypsin, 10 min, pH 7.5, 10 μM (Ile-Pro-Arg-NH)2-Rhodamine
# [7] = 0.18 μM papain, pH 5, 10 μM (Phe-Arg-NH)2-Rhodamine
# [8] = concentrations 50-fold higher than that inhibiting AVP or AVP-pVIc by more than 90%
# [9] = best fitting model, SigmaPlot Kinetic Module
# Chain of AVP (P03252 whole entry): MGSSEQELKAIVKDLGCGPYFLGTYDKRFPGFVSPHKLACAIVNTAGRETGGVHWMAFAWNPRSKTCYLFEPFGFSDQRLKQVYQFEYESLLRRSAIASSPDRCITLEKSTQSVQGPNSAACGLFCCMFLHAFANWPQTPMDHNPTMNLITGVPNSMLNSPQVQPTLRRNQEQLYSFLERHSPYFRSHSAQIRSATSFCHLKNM
# T2 sequence (P03252 whole entry, one chain of several): as the sequence (P03252 whole entry) above
# Chain of AVP (adenovirus proteinase) (P03252 whole entry): as above
# Chain of Adenovirus proteinase (AVP) (Human adenovirus 2) (P03252 whole entry): as above
# Chain of pVIc (P03274 whole entry, looked up): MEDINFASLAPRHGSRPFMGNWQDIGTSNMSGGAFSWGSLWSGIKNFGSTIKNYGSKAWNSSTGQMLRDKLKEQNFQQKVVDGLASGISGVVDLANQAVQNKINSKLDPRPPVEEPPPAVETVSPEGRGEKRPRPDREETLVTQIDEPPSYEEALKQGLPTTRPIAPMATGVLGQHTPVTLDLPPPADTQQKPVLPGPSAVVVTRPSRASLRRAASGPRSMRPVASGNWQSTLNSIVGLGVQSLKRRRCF
Compound,Inhibition of trypsin (Trypsin; [6]),IC50 (AVP-pVIc complexes [1]) [nM],IC50 [2] [nM],Inhibition in coarse screen [3],Inhibition of papain (Papain; [7]),further results
"O=C1CN2CCN(CC2)CC(=O)Nc2ccc(cc2)S(=O)(=O)c2ccc(cc2)NC(=O)CN2CCN(CC2)CC(=O)Nc2ccc(cc2)S(=O)(=O)c2ccc(cc2)N1 [NSC 36806, 2,21-dithia-7,10,13,16,26,29,32,35-octaazaheptacyclo[34.2.2.23,6.210,13.217, 20.222,25.229,32]pentaconta-1(38),3,5,17,19,22,24,36,39,43,45,49-dodecaene-8,15,27,34-tetrone 2,2,21,21-tetraoxide]",did not inhibit,18000,,,,
"CC(C)CCN(CCC(C)C)CC(=O)Nc1ccc(S(=O)(=O)c2ccc(NC(=O)CN(CCC(C)C)CCC(C)C)cc2)cc1 [NSC 37248, 2-[bis(3-methylbutyl)amino]-N-[4-[4-[[2-[bis(3-methylbutyl)amino]acetyl]amino]phenyl]sulfonylphenyl]acetamide]",No Inhibition,2100,880,inhibit either the activation of AVP or the activity of AVP-pVIc complexes; also recorded: effective inhibitors,No Inhibition,
"O=C(CN(C1CCCCC1)C1CCCCC1)Nc1ccc(S(=O)(=O)c2ccc(NC(=O)CN(C3CCCCC3)C3CCCCC3)cc2)cc1 [NSC 37249, 2-(dicyclohexylamino)-N-[4-[4-[[2-(dicyclohexylamino)acetyl]amino]phenyl]sulfonylphenyl]acetamide]",No Inhibition,490,140,inhibit either the activation of AVP or the activity of AVP-pVIc complexes; also recorded: effective inhibitors,No Inhibition,"Inhibition of trypsin (Trypsin; [8]): did not inhibit; Inhibition of trypsin (Trypsin; concentrations up to 18 μM): no inhibition was observed; Ki (AVP): 150 nM; Type of inhibition, AVP (AVP; [9]): Mixed Inhibition; Ki (AVP-pVIc complexes [4]; Ki AVP:pVIc, competitive inhibition model, substrate 2.5-20 μM): 403 nM; Type of inhibition, AVP-pVIc complexes (AVP-pVIc complexes [4]; [9]): Competitive Inhibition; also recorded: competitive inhibitor; Inhibition of papain (Papain; [8]): did not inhibit; Inhibition of papain (Papain; concentrations up to 50-fold the Ki for AVP): no inhibition was observed"
"CC1COCC(C)N1CC(=O)Nc1ccc(S(=O)(=O)c2ccc(NC(=O)CN3C(C)COCC3C)cc2)cc1 (centres unmarked) [NSC 106702, 2-(3,5-dimethylmorpholin-4-yl)-N-[4-[4-[[2-(3,5-dimethylmorpholin-4-yl)acetyl]amino]phenyl]sulfonylphenyl] acetamide]",,,,inhibit either the activation of AVP or the activity of AVP-pVIc complexes,,
"O=C(Nc1ccc(S(=O)(=O)c2ccc(NC(=O)C(F)(F)N3CCOCC3)cc2)cc1)C(F)(F)N1CCOCC1 [NSC 106721, N-[4-[4-[(2,2-difluoro-2-morpholin-4-ylacetyl)amino]phenyl]sulfonylphenyl]-2,2-difluoro-2-morpholin-4-ylacetamide]",,,,inhibit either the activation of AVP or the activity of AVP-pVIc complexes,,
pVIc (from UniProt P03274),,,,,,Kd [5]: 4400 nM
